Activity data for ten molecules are collected here from ChEMBL document CHEMBL3588843, “Synthesis of C-5″ and C-6″-modified α-GalCer analogues as iNKT-cell agonists” (Bioorg Med Chem, 2015).

Active and inactive are the calls of the source. No cut-off for these calls is given here.

Assay [1] has as its system Mus musculus. Kind of assay: In vivo activation of iNKT cells in C57BL/6 mouse assessed as stimulation of IFNgamma production in serum at 5 ug, ip after 16 hrs by ELISA relative to alpha-GalCer. The assay is classed as functional, organism-based. In a few lines:
(§1)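 C57BL/6 mice, 5–12 weeks old, in-house bred or purchased. Glycolipid dissolved in PBS with DMSO, given intraperitoneally at 5 μg per mouse. Mice bled 4 h (IL-4) and 16 h (IFN-γ) after injection; cytokines measured in serum. At least 2 separate experiments, 5–8 mice per group per glycolipid.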

In assay [2] the test system is Mus musculus. Briefly: In vivo activation of iNKT cells in C57BL/6 mouse assessed as stimulation of IL4 production in serum at 5 ug, ip after 4 hrs by ELISA. The assay is classed as functional, organism-based. A digest of the protocol: as §1
On the technique in general: In an ELISA, binding on a coated surface is turned into a signal by an enzyme label.

With `CCCCCCCCCCCCCCCCCCCCCCCCCC(=O)N[C@@H](CO[C@H]1O[C@H](C(=O)NCc2ccc(Cl)c(Cl)c2)[C@H](O)[C@H](O)[C@H]1O)[C@H](O)[C@H](O)CCCCCCCCCCCCCC`, the result with Mus musculus [1] and in the assay with Mus musculus [2] was inactive.

Take `CCCCCCCCCCCCCCCCCCCCCCCCCC(=O)N[C@@H](CO[C@H]1O[C@H](C(=O)NCc2ccsc2)[C@H](O)[C@H](O)[C@H]1O)[C@H](O)[C@H](O)CCCCCCCCCCCCCC`: the outcome in the assay with Mus musculus [1] was Active. Also, the outcome in the assay on Mus musculus [2] was inactive.

Regarding `CCCCCCCCCCCCCCCCCCCCCCCCCC(=O)N[C@@H](CO[C@H]1O[C@H](C(=O)NCc2ccccc2)[C@H](O)[C@H](O)[C@H]1O)[C@H](O)[C@H](O)CCCCCCCCCCCCCC`, the result in the assay with Mus musculus [1] and in the assay on Mus musculus [2] was inactive.

For the molecule `CCCCCCCCCCCCCCCCCCCCCCCCCC(=O)N[C@@H](CO[C@H]1O[C@H](C(=O)Nc2ccccc2)[C@H](O)[C@H](O)[C@H]1O)[C@H](O)[C@H](O)CCCCCCCCCCCCCC`, the result with Mus musculus [1] was Active. For the same molecule, the outcome with Mus musculus [2] was inactive.

As to `CCCCCCCCCCCCCCCCCCCCCCCCCC(=O)N[C@@H](CO[C@H]1O[C@H](C(=O)Nc2ccc(Cl)c(Cl)c2)[C@H](O)[C@H](O)[C@H]1O)[C@H](O)[C@H](O)CCCCCCCCCCCCCC`, the result in the assay with Mus musculus [1] and in the assay with Mus musculus [2] was inactive.

In the case of `CCCCCCCCCCCCCCCCCCCCCCCCCC(=O)N[C@@H](CO[C@H]1O[C@H](COC(=O)Nc2ccc(Cl)cc2)[C@H](O)[C@H](O)[C@H]1O)[C@H](O)[C@H](O)CCCCCCCCCCCCCC`, the result with Mus musculus [1] and with Mus musculus [2] was Active.

For `CCCCCCCCCCCCCCCCCCCCCCCCCC(=O)N[C@@H](CO[C@H]1O[C@H](C(=O)NCCc2ccccc2)[C@H](O)[C@H](O)[C@H]1O)[C@H](O)[C@H](O)CCCCCCCCCCCCCC`, the result in the assay on Mus musculus [1] and with Mus musculus [2] was inactive.

For the molecule `CCCCCCCCCCCCCCCCCCCCCCCCCC(=O)N[C@@H](CO[C@H]1O[C@H](COC(=O)Nc2cccc3ccccc23)[C@H](O)[C@H](O)[C@H]1O)[C@H](O)[C@H](O)CCCCCCCCCCCCCC`, the result in the assay with Mus musculus [1] and in the assay with Mus musculus [2] was Active.

As for `CCCCCCCCCCCCCCCCCCCCCCCCCC(=O)N[C@@H](CO[C@H]1O[C@H](COC(=O)Nc2ccncc2)[C@H](O)[C@H](O)[C@H]1O)[C@H](O)[C@H](O)CCCCCCCCCCCCCC`, the result in the assay on Mus musculus [1] and in the assay with Mus musculus [2] was Active.

Consider `CCCCCCCCCCCCCCCCCCCCCCCCCC(=O)N[C@@H](CO[C@H]1O[C@H](C(=O)NCc2cccc3ccccc23)[C@H](O)[C@H](O)[C@H]1O)[C@H](O)[C@H](O)CCCCCCCCCCCCCC`, for which the result with Mus musculus [1] and with Mus musculus [2] was inactive.
